# From ChEMBL document CHEMBL3588757, “Structure-based design, synthesis and biological testing of piperazine-linked bis-epipodophyllotoxin etoposide analogs” (Bioorg Med Chem, 2015)
# Experiments:
# Format in all cases: functional
# SK-MEL-28 [1] = assay: Cytotoxicity against human SK-MEL-28 cells assessed as cell growth at 0.05 uM by SRB assay; settings: read-out: Activity
# NCI-H460 = assay: Cytotoxicity against human NCI-H460 cells assessed as cell growth at 50 uM by SRB assay; settings: read-out: Activity
# SK-MEL-28 [2] = assay: Cytotoxicity against human SK-MEL-28 cells assessed as cell growth at 0.005 uM by SRB assay; settings: read-out: Activity
# SNB-19 = assay: Cytotoxicity against human SNB19 cells assessed as cell growth at 0.005 uM by SRB assay; settings: read-out: Activity
# HCT-15 = assay: Cytotoxicity against human HCT15 cells assessed as cell growth at 0.05 uM by SRB assay; settings: read-out: Activity
# Summary of the method: (§1)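 Measured in the NCI-60 human tumour cell line panel using five-dose testing. Growth was recorded at each dose for each cell line, and a GI50 was derived for each line.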
# MCF7 = assay: Cytotoxicity against human MCF7 cells assessed as cell growth at 50 uM by SRB assay; settings: read-out: Activity
# M14 [3] = assay: Cytotoxicity against human M14 cells assessed as cell growth at 50 uM by SRB assay; settings: read-out: Activity
# [4] = Cytotoxicity against human Hs578T cells assessed as cell growth at 0.05 uM by SRB assay; settings: Hs-578T, read-out: Activity; summary of the method: as §1
# [5] = Cytotoxicity against human Hs578T cells assessed as cell growth at 0.005 uM by SRB assay; settings: Hs-578T, read-out: Activity; summary of the method: as §1
# KM12 = assay: Cytotoxicity against human KM12 cells assessed as cell growth at 5 uM by SRB assay; settings: read-out: Activity
# RPMI-8226 [6] = assay: Cytotoxicity against human RPMI8226 cells by SRB assay
# Summary of the method: (§2)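 NCI-60 panel screen; 5-dose testing giving GI50 per cell line, plus a single 10 µM one-dose test. Method details not given beyond the NCI screen.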
# OVCAR-4 [7] = assay: Cytotoxicity against human OVCAR4 cells assessed as cell growth at 50 uM by SRB assay; settings: read-out: Activity
# NCI-H23 [8] = assay: Cytotoxicity against human NCI-H23 cells by SRB assay; summary of the method: as §2
# NCI-H322M [9] = assay: Cytotoxicity against human NCI-H322M cells by SRB assay; summary of the method: as §2
# RPMI-8226 [10] = assay: Cytotoxicity against human RPMI8226 cells assessed as cell growth at 5 uM by SRB assay; settings: read-out: Activity
# 786-0 = assay: Cytotoxicity against human 786-0 cells assessed as cell growth at 50 uM by SRB assay; settings: read-out: Activity
# SR [11] = assay: Cytotoxicity against human SR cells assessed as cell growth at 50 uM by SRB assay; settings: read-out: Activity
# RXF 393 = assay: Cytotoxicity against human RXF393 cells assessed as cell growth at 0.005 uM by SRB assay; settings: read-out: Activity
# SN12C = assay: Cytotoxicity against human SN12C cells assessed as cell growth at 0.05 uM by SRB assay; settings: read-out: Activity
# OVCAR-5 = assay: Cytotoxicity against human OVCAR5 cells assessed as cell growth at 5 uM by SRB assay; settings: read-out: Activity
# OVCAR-4 [12] = assay: Cytotoxicity against human OVCAR4 cells by SRB assay; summary of the method: as §2
# IGROV-1 = assay: Cytotoxicity against human IGROV1 cells assessed as cell growth at 50 uM by SRB assay; settings: read-out: Activity
# NCI-H226 = assay: Cytotoxicity against human NCI-H226 cells assessed as cell growth at 0.005 uM by SRB assay; settings: read-out: Activity
# SK-MEL-28 [13] = assay: Cytotoxicity against human SK-MEL-28 cells assessed as cell growth at 50 uM by SRB assay; settings: read-out: Activity
# HOP-92 = assay: Cytotoxicity against human HOP92 cells assessed as cell growth at 0.005 uM by SRB assay; settings: read-out: Activity; summary of the method: as §1
# SF-268 = assay: Cytotoxicity against human SF268 cells assessed as cell growth at 0.005 uM by SRB assay; settings: read-out: Activity
# LOX IMVI = assay: Cytotoxicity against human LOXIMVI cells assessed as cell growth at 50 uM by SRB assay; settings: read-out: Activity
# NCI-H23 [14] = assay: Cytotoxicity against human NCI-H23 cells assessed as cell growth at 0.05 uM by SRB assay; settings: read-out: Activity
# MDA-MB-231 = assay: Cytotoxicity against human MDA-MB-231/ATCC cells assessed as cell growth at 5 uM by SRB assay; settings: read-out: Activity
# CAKI-1 = assay: Cytotoxicity against human Caki1 cells assessed as cell growth at 50 uM by SRB assay; settings: read-out: Activity
# SK-OV-3 = assay: Cytotoxicity against human SKOV3 cells assessed as cell growth at 5 uM by SRB assay; settings: read-out: Activity
# NCI-H322M [15] = assay: Cytotoxicity against human NCI-H322M cells assessed as cell growth at 0.005 uM by SRB assay; settings: read-out: Activity
# SR [16] = assay: Cytotoxicity against human SR cells assessed as cell growth at 5 uM by SRB assay; settings: read-out: Activity
# T47D = assay: Cytotoxicity against human T47D cells assessed as cell growth at 0.5 uM by SRB assay; settings: read-out: Activity
# BT-549 = assay: Cytotoxicity against human BT549 cells by SRB assay
# HCT-116 = assay: Cytotoxicity against human HCT116 cells assessed as cell growth at 0.5 uM by SRB assay; settings: read-out: Activity; summary of the method: as §1
# UO-31 = assay: Cytotoxicity against human UO31 cells by SRB assay; summary of the method: as §2
# OVCAR-4 [17] = assay: Cytotoxicity against human OVCAR4 cells assessed as cell growth at 0.5 uM by SRB assay; settings: read-out: Activity
# M14 [18] = assay: Cytotoxicity against human M14 cells assessed as cell growth at 5 uM by SRB assay; settings: read-out: Activity
# OVCAR-4 [19] = assay: Cytotoxicity against human OVCAR4 cells assessed as cell growth at 0.05 uM by SRB assay; settings: read-out: Activity
# HCC 2998 = assay: Cytotoxicity against human HCC2998 cells assessed as cell growth at 5 uM by SRB assay; settings: read-out: Activity; summary of the method: as §1
# SF-539 = assay: Cytotoxicity against human SF539 cells assessed as cell growth at 0.005 uM by SRB assay; settings: read-out: Activity
# RPMI-8226 [20] = assay: Cytotoxicity against human RPMI8226 cells assessed as cell growth at 0.05 uM by SRB assay; settings: read-out: Activity
# [21] = read-out: LC50 (the source's name)
# [22] = read-out: pLC50 (the source's name) (converted)
structure (smiles),measurement,setting,value
COc1cc([C@@H]2c3cc4c(cc3[C@@H](NC(=O)CN3CCN(CCCCCCCCCCN5CCN(CC(=O)N[C@@H]6c7cc8c(cc7[C@@H](c7cc(OC)c(O)c(OC)c7)[C@H]7C(=O)OC[C@@H]76)OCO8)CC5)CC3)[C@H]3COC(=O)[C@H]23)OCO4)cc(OC)c1O,growth at 0.05 µM,SK-MEL-28 [1],100%
same,growth at 50 µM,NCI-H460,-81%
same,growth at 0.005 µM,SK-MEL-28 [2],96%
same,growth at 0.005 µM,SNB-19,99%
same,growth at 0.05 µM,HCT-15,80%
same,growth at 50 µM,MCF7,-60%
same,growth at 50 µM,M14 [3],-49%
same,growth at 0.05 µM,[4],95%
same,growth at 0.005 µM,[5],94%
same,growth at 5 µM,KM12,-22%
same,GI50,RPMI-8226 [6]; read-out: GI50,0.0163 µM
same,CC50,RPMI-8226 [6]; [21],> 50 µM
same,TGI,RPMI-8226 [6]; read-out: TGI,0.369 µM
same,GI50,RPMI-8226 [6]; read-out: pGI50 (converted),0.0162 µM
same,CC50,RPMI-8226 [6]; [22],> 50.1 µM
same,TGI,RPMI-8226 [6]; read-out: pTGI (converted),0.372 µM
same,growth at 50 µM,OVCAR-4 [7],-77%
same,GI50,NCI-H23 [8]; read-out: GI50,0.181 µM
same,CC50,NCI-H23 [8]; [21],9.3 µM
same,TGI,NCI-H23 [8]; read-out: TGI,1.32 µM
same,GI50,NCI-H23 [8]; read-out: pGI50 (converted),0.182 µM
same,CC50,NCI-H23 [8]; [22],9.33 µM
same,TGI,NCI-H23 [8]; read-out: pTGI (converted),1.32 µM
same,GI50,NCI-H322M [9]; read-out: GI50,0.387 µM
same,CC50,NCI-H322M [9]; [21],> 50 µM
same,TGI,NCI-H322M [9]; read-out: TGI,1.64 µM
same,GI50,NCI-H322M [9]; read-out: pGI50 (converted),0.389 µM
same,CC50,NCI-H322M [9]; [22],> 50.1 µM
same,TGI,NCI-H322M [9]; read-out: pTGI (converted),1.62 µM
same,growth at 5 µM,RPMI-8226 [10],-15%
same,growth at 50 µM,786-0,-78%
same,growth at 50 µM,SR [11],-12%
same,growth at 0.005 µM,RXF 393,88%
same,growth at 0.05 µM,SN12C,80%
same,growth at 5 µM,OVCAR-5,5%
same,GI50,OVCAR-4 [12]; read-out: GI50,0.911 µM
same,CC50,OVCAR-4 [12]; [21],14.1 µM
same,TGI,OVCAR-4 [12]; read-out: TGI,2.73 µM
same,GI50,OVCAR-4 [12]; read-out: pGI50 (converted),0.912 µM
same,CC50,OVCAR-4 [12]; [22],14.1 µM
same,TGI,OVCAR-4 [12]; read-out: pTGI (converted),2.75 µM
same,growth at 50 µM,IGROV-1,-41%
same,growth at 0.005 µM,NCI-H226,92%
same,growth at 50 µM,SK-MEL-28 [13],-83%
same,growth at 0.005 µM,HOP-92,91%
same,growth at 0.005 µM,SF-268,97%
same,growth at 50 µM,LOX IMVI,3%
same,growth at 0.05 µM,NCI-H23 [14],81%
same,growth at 5 µM,MDA-MB-231,-45%
same,growth at 50 µM,CAKI-1,-97%
same,growth at 5 µM,SK-OV-3,4%
same,growth at 0.005 µM,NCI-H322M [15],96%
same,growth at 5 µM,SR [16],-26%
same,growth at 0.5 µM,T47D,49%
same,GI50,BT-549; read-out: GI50,0.576 µM
same,TGI,BT-549; read-out: TGI,1.46 µM
same,GI50,BT-549; read-out: pGI50 (converted),0.575 µM
same,TGI,BT-549; read-out: pTGI (converted),1.48 µM
same,growth at 0.5 µM,HCT-116,78%
same,GI50,UO-31; read-out: GI50,0.986 µM
same,CC50,UO-31; [21],13.5 µM
same,TGI,UO-31; read-out: TGI,3.61 µM
same,GI50,UO-31; read-out: pGI50 (converted),0.977 µM
same,CC50,UO-31; [22],13.5 µM
same,TGI,UO-31; read-out: pTGI (converted),3.63 µM
same,growth at 0.5 µM,OVCAR-4 [17],77%
same,growth at 5 µM,M14 [18],-36%
same,growth at 0.05 µM,OVCAR-4 [19],94%
same,growth at 5 µM,HCC 2998,29%
same,growth at 0.005 µM,SF-539,98%
same,growth at 0.05 µM,RPMI-8226 [20],13%
